Reference: ChEMBL document CHEMBL1134386, “Cardioselective K(ATP) channel blockers derived from a new series of m-anisamidoethylbenzenesulfonylthioureas” (J Med Chem, 2001)

Experiments:
Format in all cases: functional, cell-based
[1] = target: T1, Sulfonylurea receptor 1, Kir6.2 (Homo sapiens) (UniProt Q14654+Q09428); assay: Antiarrhythmic effect in hSUR1/hKir6.2 (pancreatic KATP channel) transfected in CHO cells at a dose of 0.1 uM; conditions: at 0.1 µM
Summary of the method: (§1)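 CHO cells stably expressing SUR1/Kir6.2, seeded the day before and washed three times in PBS. Loaded with voltage dye DiBAC4(3), added as a 10 µM solution, with diazoxide, added as a 400 µM solution, both in PBS; 30 min at 37 °C. Compound added after 4 min of baseline. Fluorescence read with 488 nm excitation every 20 s for 20 min. Mean of at least four experiments.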

[2] = target: T1, Sulfonylurea receptor 1, Kir6.2 (Homo sapiens); assay: Antiarrhythmic effect in hSUR1/hKir6.2 (pancreatic KATP channel) transfected in CHO cells at a dose of 1 uM; conditions: at 1 µM; summary of the method: as §1
[3] = target: T1, Sulfonylurea receptor 1, Kir6.2 (Homo sapiens); assay: Antiarrhythmic effect in hSUR1/hKir6.2 (pancreatic KATP channel) transfected in CHO cells at a dose of 10 uM; conditions: at 10 µM; summary of the method: as §1
[4] = target: T1, Sulfonylurea receptor 1, Kir6.2 (Homo sapiens); assay: Antiarrhythmic effect in hSUR1/hKir6.2 (pancreatic KATP channel) transfected in CHO cells at 1 nM
Summary of the method: (§2)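 CHO cells stably expressing SUR1/Kir6.2, seeded the day before and washed three times with PBS. Loaded with DiBAC4(3) plus diazoxide in PBS for 30 min at 37 °C. Membrane-potential fluorescence read with 488 nm excitation; compound added at 4 min, then readings every 20 s for 20 min. Mean of at least four experiments.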

[5] = target: T1, Sulfonylurea receptor 1, Kir6.2 (Homo sapiens); assay: Antiarrhythmic effect in hSUR1/hKir6.2 (pancreatic KATP channel) transfected in CHO cells at 3 nM; summary of the method: as §2

For `C=CCOc1ccc(CCNC(=O)c2cc(Cl)ccc2OC)cc1S(=O)(=O)/N=C(\S)NC`, the inhibition [1] was 1.7%, the inhibition [2] was 31.8% and the inhibition [3] was 94%.

In the case of `CN/C(S)=N/S(=O)(=O)c1cc(CCNC(=O)c2cc(Cl)ccc2OC)ccc1-c1ccccn1`, the inhibition [1] is reported as 6.6%, the inhibition [2] is reported as 24.4% and the inhibition [3] is reported as 91.4%.

For `CN/C(S)=N/S(=O)(=O)c1cc(CCNC(=O)c2cc(Cl)ccc2OC)ccc1F`, the inhibition [1] was -3.9%, the inhibition [2] was -1.3% and the inhibition [3] was 18.1%.

`C#Cc1ccc(CCNC(=O)c2cc(Cl)ccc2OC)cc1S(=O)(=O)/N=C(\S)NC` gave an inhibition [1] of 3.3%, an inhibition [2] of 3.4% and an inhibition [3] of 27.6%.

`CCOc1ccc(CCNC(=O)c2cc(Cl)ccc2OC)cc1S(=O)(=O)/N=C(\S)NC` was tested, and the inhibition [1] was -2.7%, the inhibition [2] was 16.3% and the inhibition [3] was 75.4%.

Compound `COc1ccc(Cl)cc1C(=O)NCCc1ccc(S(=O)(=O)NC(=O)NC2CCCCC2)cc1` has an inhibition [4] of 24% and an inhibition [5] of 73.3%.

Work on `COc1ccc(Cl)cc1C(=O)NCCc1ccc(OC)c(S(=O)(=O)NC(=O)NC2CCCCC2)c1` yielded an inhibition [1] of 65.5%, an inhibition [2] of 92.8% and an inhibition [3] of 81.7%.

Work on `CN/C(S)=N/S(=O)(=O)c1cc(CCNC(=O)c2cc(Cl)ccc2OC)ccc1SC` yielded an inhibition [1] of -2.1%, an inhibition [2] of 15.2% and an inhibition [3] of 81.4%.

`COc1ccc(Cl)cc1C(=O)NCCc1ccc(OC)c(S(=O)(=O)NC(=O)N(C)C)c1` was tested, and the inhibition [1] was -3.6%, the inhibition [2] was -3.2% and the inhibition [3] was 25%.

`CN/C(S)=N/S(=O)(=O)c1cc(CCNC(=O)c2cc(Cl)ccc2OC)ccc1OCCOC` gave an inhibition [1] of 12.5%, an inhibition [2] of 26.2% and an inhibition [3] of 49.5%.

For `CN/C(S)=N/S(=O)(=O)c1cc(CCNC(=O)c2cc(Cl)ccc2OC)c(OC)c(C)c1OC`, the inhibition [1] was -2%, the inhibition [2] was 6.7% and the inhibition [3] was 47.8%.

`CN/C(S)=N/S(=O)(=O)c1cc(CCNC(=O)c2cc(Cl)ccc2OC)c(OC)cc1OC` showed an inhibition [1] of -1%, an inhibition [2] of 0.7% and an inhibition [3] of 30.5%.

Work on `CN/C(S)=N/S(=O)(=O)c1cc(CCNC(=O)c2cc(Cl)ccc2OC)ccc1C` yielded an inhibition [1] of 1.9%, an inhibition [2] of 21% and an inhibition [3] of 74.8%.

In the case of `CN/C(S)=N/S(=O)(=O)c1cccc(CCNC(=O)c2cc(Cl)ccc2OC)c1`, the inhibition [1] is reported as -4.1%, the inhibition [2] is reported as 1.9% and the inhibition [3] is reported as 52.7%.

For `CN/C(S)=N/S(=O)(=O)c1cc(CCNC(=O)c2cc(Cl)ccc2OC)ccc1[S+](C)[O-]` (stereo not given), the inhibition [1] was 1.9%, the inhibition [2] was 2.4% and the inhibition [3] was 17.6%.

Work on `CN/C(S)=N/S(=O)(=O)c1cc(CCNC(=O)c2cc(Cl)ccc2OC)ccc1OC(C)C` yielded an inhibition [1] of -4.7%, an inhibition [2] of 27.4% and an inhibition [3] of 81.1%.

For `CN/C(S)=N/S(=O)(=O)c1cc(CCNC(=O)c2cc(Cl)ccc2OC)ccc1I`, the inhibition [1] was 1.7%, the inhibition [2] was 19.2% and the inhibition [3] was 89.2%.

Work on `CN/C(S)=N/S(=O)(=O)c1cc2c(cc1OC)OCCC2CNC(=O)c1cc(Cl)ccc1OC` (single isomer, unassigned; (-)) yielded an inhibition [1] of 6.8%, an inhibition [2] of 63% and an inhibition [3] of 75.7%.

With `CN/C(S)=N/S(=O)(=O)c1cc(CCNC(=O)c2cc(Cl)ccc2OC)ccc1N1CCOCC1` the inhibition [1] was -1.6%, the inhibition [2] was 26.7% and the inhibition [3] was 89.1%.

`CN/C(S)=N/S(=O)(=O)c1cc(CCNC(=O)c2cc(Cl)ccc2OC)ccc1-c1ccccc1` was tested, and the inhibition [1] was 9.4%, the inhibition [2] was 33% and the inhibition [3] was 67.7%.

Compound `CN/C(S)=N/S(=O)(=O)c1cc(CCNC(=O)c2cc(Cl)ccc2OC)ccc1-c1ccco1` has an inhibition [1] of -2.6%, an inhibition [2] of 16% and an inhibition [3] of 82.7%.

Compound `CNC(=S)NS(=O)(=O)c1cc(CCNC(=O)c2cc(Cl)ccc2OC)ccc1OC` has an inhibition [1] of 5%, an inhibition [2] of 24.3% and an inhibition [3] of 83.8%.

`CCc1ccc(CCNC(=O)c2cc(Cl)ccc2OC)cc1S(=O)(=O)/N=C(\S)NC` gave an inhibition [1] of 1.3%, an inhibition [2] of 20.5% and an inhibition [3] of 92.9%.

Compound `COc1ccc(Cl)cc1C(=O)NCCc1ccc(OC)c(S(=O)(=O)/N=C(\S)NC2CCCCC2)c1` has an inhibition [1] of 20.5%, an inhibition [2] of 87.6% and an inhibition [3] of 122%.

`CNC(=O)NS(=O)(=O)c1cc(CCNC(=O)c2cc(Cl)ccc2OC)c(OC)cc1OC` gave an inhibition [1] of -0.6%, an inhibition [2] of 2.8% and an inhibition [3] of 13.5%.

In the case of `CN/C(S)=N/S(=O)(=O)c1cc(CCNC(=O)c2cc(Cl)ccc2OC)ccc1Br`, the inhibition [1] is reported as 3.3%, the inhibition [2] is reported as 2.2% and the inhibition [3] is reported as 67.7%.

`CN/C(S)=N/S(=O)(=O)c1cc(CCNC(=O)c2cc(Cl)ccc2OC)ccc1OCCOCCOC` showed an inhibition [1] of 1%, an inhibition [2] of 45.5% and an inhibition [3] of 96.4%.

Work on `CNC(=O)NS(=O)(=O)c1ccc(CCNC(=O)c2cc(Cl)ccc2OC)cc1` yielded an inhibition [1] of -0.7%, an inhibition [2] of 62.8% and an inhibition [3] of 86.3%.

`CN/C(S)=N/S(=O)(=O)c1cc(CCNC(=O)c2cc(Cl)ccc2OC)c(C)c(C)c1OC` showed an inhibition [1] of 0.8%, an inhibition [2] of 6.1% and an inhibition [3] of 64.9%.

Work on `CN/C(S)=N/S(=O)(=O)c1cc(CCNC(=O)c2cc(Cl)ccc2OC)cc(OC)c1OC` yielded an inhibition [1] of -3.8%, an inhibition [2] of -2.12% and an inhibition [3] of -2.34%.

For `CNC(=O)NS(=O)(=O)c1cc2c(cc1OC)OCCC2CNC(=O)c1cc(Cl)ccc1OC` (single isomer, unassigned; (-)), the inhibition [1] was 2.5%, the inhibition [2] was 14.2% and the inhibition [3] was 105%.

Work on `CCCc1ccc(CCNC(=O)c2cc(Cl)ccc2OC)cc1S(=O)(=O)/N=C(\S)NC` yielded an inhibition [1] of 2.3%, an inhibition [2] of 41.5% and an inhibition [3] of 97.1%.

Compound `CN/C(S)=N/S(=O)(=O)c1cc(CCNC(=O)c2cc(Cl)ccc2OC)ccc1Cl` has an inhibition [1] of 2.3%, an inhibition [2] of 2.8% and an inhibition [3] of 40.1%.

`CN/C(S)=N/S(=O)(=O)c1cc(CCNC(=O)c2cc(Cl)ccc2OC)ccc1OC(F)(F)F` gave an inhibition [1] of 0.8%, an inhibition [2] of 6% and an inhibition [3] of 64.9%.

In the case of `CN/C(S)=N/S(=O)(=O)c1cc(CCNC(=O)c2cc(Cl)ccc2OC)ccc1-c1cccnc1`, the inhibition [1] is reported as 4.4%, the inhibition [2] is reported as 10.2% and the inhibition [3] is reported as 62.3%.

In the case of `CN/C(S)=N/S(=O)(=O)c1cc(CCNC(=O)c2cc(Cl)ccc2OC)ccc1C(C)C`, the inhibition [1] is reported as 12%, the inhibition [2] is reported as 29.3% and the inhibition [3] is reported as 92.4%.

With `CN/C(S)=N/S(=O)(=O)c1cc(CCNC(=O)c2cc(Cl)ccc2OC)ccc1S(C)(=O)=O` the inhibition [1] was 1.8%, the inhibition [2] was 1.1% and the inhibition [3] was 16.4%.

Compound `CNC(=O)NS(=O)(=O)c1cc2c(cc1OC)OCCC2CNC(=O)c1cc(Cl)ccc1OC` (single isomer, unassigned; (+)) has an inhibition [1] of 2%, an inhibition [2] of 1% and an inhibition [3] of 0.3%.

`CN/C(S)=N/S(=O)(=O)c1cc2c(cc1OC)OCCC2CNC(=O)c1cc(Cl)ccc1OC` (single isomer, unassigned; (+)) was tested, and the inhibition [1] was -3.9%, the inhibition [2] was 3.6% and the inhibition [3] was 70.7%.

`COc1ccc(Cl)cc1C(=O)NCCc1ccc(OC)c(S(=O)(=O)/N=C(/N)S)c1` showed an inhibition [1] of 1.6%, an inhibition [2] of 11.2% and an inhibition [3] of 64.7%.

`CCCOc1ccc(CCNC(=O)c2cc(Cl)ccc2OC)cc1S(=O)(=O)/N=C(\S)NC` gave an inhibition [1] of 4.2%, an inhibition [2] of 63.6% and an inhibition [3] of 103%.

`CNC(=O)NS(=O)(=O)c1cc(CCNC(=O)c2cc(Cl)ccc2OC)ccc1OC` showed an inhibition [1] of -2.8%, an inhibition [2] of -1.3% and an inhibition [3] of 43.9%.
